From ChEMBL document CHEMBL1143592, “N-terminal sugar conjugation and C-terminal Thr-for-Thr(ol) exchange in radioiodinated Tyr3-octreotide: effect on cellular ligand trafficking in vitro and tumor accumulation in vivo” (J Med Chem, 2005)

Legend:
Assay type in all cases: cell-based
[1] = target: T1, Somatostatin receptor type 3 (Homo sapiens, UniProt P32745); experiment: In vitro inhibition of [125I][Leu8,D-Trp22,Tyr25] somatostatin 28 binding to human somatostatin receptor type 3 expressed in CCL39 cells; (n=2)
T1 sequence (P32745 whole entry): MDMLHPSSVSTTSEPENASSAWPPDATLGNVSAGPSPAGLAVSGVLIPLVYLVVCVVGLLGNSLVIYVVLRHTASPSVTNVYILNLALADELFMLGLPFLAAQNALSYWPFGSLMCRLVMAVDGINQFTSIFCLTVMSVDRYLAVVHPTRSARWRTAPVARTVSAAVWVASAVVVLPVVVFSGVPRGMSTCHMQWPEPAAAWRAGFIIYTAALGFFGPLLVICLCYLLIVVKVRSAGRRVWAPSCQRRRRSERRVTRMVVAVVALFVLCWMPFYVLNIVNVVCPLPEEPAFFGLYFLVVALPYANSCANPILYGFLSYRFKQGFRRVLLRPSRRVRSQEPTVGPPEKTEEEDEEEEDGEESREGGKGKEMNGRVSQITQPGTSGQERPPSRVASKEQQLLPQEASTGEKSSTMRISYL
How it was run: (§1)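 Receptor autoradiography on sections of cell membrane pellets from CHO-K1 (sst1, sst5) or CCL39 (sst2–4) cells stably expressing the human subtype. Full displacement of [125I][Leu8,D-Trp22,Tyr25]somatostatin 28 by unlabeled peptide, 0.1–1000 nM, with somatostatin 28 run in parallel as control. IC50 derived by computer-assisted image analysis, quantified against cross-calibrated [125I] tissue standards.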

[2] = target: T2, Somatostatin receptor type 1 (Homo sapiens, UniProt P30872); experiment: In vitro inhibitory concentration against somatostatin receptor type 1 expressed in CHO-K1 cells using [125I][Leu8,D-Trp22,Tyr25] somatostatin 28 as radioligand; (n=2); how it was run: as §1
T2 sequence (P30872 whole entry): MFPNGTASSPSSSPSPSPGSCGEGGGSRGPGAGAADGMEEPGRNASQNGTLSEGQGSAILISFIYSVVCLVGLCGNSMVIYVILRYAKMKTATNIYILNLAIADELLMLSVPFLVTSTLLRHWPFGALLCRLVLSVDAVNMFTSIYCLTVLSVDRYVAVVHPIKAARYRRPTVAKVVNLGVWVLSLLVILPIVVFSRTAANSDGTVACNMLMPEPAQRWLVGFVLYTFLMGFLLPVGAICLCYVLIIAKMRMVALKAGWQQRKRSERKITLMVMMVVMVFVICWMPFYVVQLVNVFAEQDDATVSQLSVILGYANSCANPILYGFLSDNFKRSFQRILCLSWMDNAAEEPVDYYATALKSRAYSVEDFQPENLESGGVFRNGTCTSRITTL

[3] = target: T3, Somatostatin receptor type 4 (Homo sapiens, UniProt P31391); experiment: In vitro inhibition of [125I][Leu8,D-Trp22,Tyr25] somatostatin 28 binding to human somatostatin receptor type 4 expressed in CCL39 cells; (n=2); how it was run: as §1
T3 sequence (P31391 whole entry): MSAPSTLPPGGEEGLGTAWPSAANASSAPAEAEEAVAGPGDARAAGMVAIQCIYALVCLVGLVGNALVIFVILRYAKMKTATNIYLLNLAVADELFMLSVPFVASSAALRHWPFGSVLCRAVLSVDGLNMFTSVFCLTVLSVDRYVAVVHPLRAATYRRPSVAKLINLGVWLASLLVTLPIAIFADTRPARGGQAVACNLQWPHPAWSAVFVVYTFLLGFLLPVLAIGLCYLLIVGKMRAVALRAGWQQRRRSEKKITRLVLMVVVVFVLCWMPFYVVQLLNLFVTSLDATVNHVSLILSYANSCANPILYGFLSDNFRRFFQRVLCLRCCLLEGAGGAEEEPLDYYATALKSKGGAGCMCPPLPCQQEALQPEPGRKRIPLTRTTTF

[4] = target: T1, Somatostatin receptor type 3; experiment: In vitro inhibition of [125I][Leu8,D-Trp22,Tyr25] somatostatin 28 binding to human somatostatin receptor type 3 expressed in CCL39 cells; (n=5)
[5] = target: T2, Somatostatin receptor type 1; experiment: In vitro inhibition of [125I][Leu8,D-Trp22,Tyr25] somatostatin 28 binding to human somatostatin receptor type 1 expressed in CHO-K1 cells; (n=5)
[6] = target: T3, Somatostatin receptor type 4; experiment: In vitro inhibition of [125I][Leu8,D-Trp22,Tyr25] somatostatin 28 binding to human somatostatin receptor type 4 expressed in CCL39 cells; (n=5)
[7] = target: Somatostatin receptor type 2 (Homo sapiens, UniProt P30874); experiment: Relative effective concentration against human somatostatin receptor type 2 expressed in CHO cells; (n=3)
Chain of Somatostatin receptor type 2 (P30874 whole entry): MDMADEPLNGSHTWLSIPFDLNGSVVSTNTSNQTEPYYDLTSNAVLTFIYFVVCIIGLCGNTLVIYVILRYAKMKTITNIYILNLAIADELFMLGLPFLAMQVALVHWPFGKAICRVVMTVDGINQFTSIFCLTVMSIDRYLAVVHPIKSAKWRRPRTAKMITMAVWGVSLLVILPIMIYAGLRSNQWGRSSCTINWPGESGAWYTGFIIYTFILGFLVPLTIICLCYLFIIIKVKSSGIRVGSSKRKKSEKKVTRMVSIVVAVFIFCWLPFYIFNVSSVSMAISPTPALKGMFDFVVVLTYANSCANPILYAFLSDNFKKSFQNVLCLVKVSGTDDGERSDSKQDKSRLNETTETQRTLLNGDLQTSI
How it was run: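 Dual-tracer internalization in CHO cells stably expressing N-terminally tagged hsst2 (90000–120000 cells/well, plated the day before). Acid wash at pH 5 removed surface-bound activity; nonspecific uptake was taken with 5 µM TOC; triplicates. EC50 is expressed relative to [125I]TOC.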

[8] = target: T2, Somatostatin receptor type 1; experiment: In vitro inhibition of [125I][Leu8,D-Trp22,Tyr25] somatostatin 28 binding to human somatostatin receptor type 1 expressed in CHO-K1 cells; (n=7); how it was run: as §1
[9] = target: T1, Somatostatin receptor type 3; experiment: In vitro inhibition of [125I][Leu8,D-Trp22,Tyr25] somatostatin 28 binding to human somatostatin receptor type 3 expressed in CCL39 cells; (n=4); how it was run: as §1
[10] = target: T3, Somatostatin receptor type 4; experiment: In vitro inhibition of [125I][Leu8,D-Trp22,Tyr25] somatostatin 28 binding to human somatostatin receptor type 4 expressed in CCL39 cells; (n=6)
[11] = target: Somatostatin receptor type 5 (Homo sapiens, UniProt P35346); experiment: In vitro inhibition of [125I][Leu8,D-Trp22,Tyr25] somatostatin 28 binding to human somatostatin receptor type 5 expressed in CHO-K1 cells; (n=6)
Chain of Somatostatin receptor type 5 (P35346 whole entry): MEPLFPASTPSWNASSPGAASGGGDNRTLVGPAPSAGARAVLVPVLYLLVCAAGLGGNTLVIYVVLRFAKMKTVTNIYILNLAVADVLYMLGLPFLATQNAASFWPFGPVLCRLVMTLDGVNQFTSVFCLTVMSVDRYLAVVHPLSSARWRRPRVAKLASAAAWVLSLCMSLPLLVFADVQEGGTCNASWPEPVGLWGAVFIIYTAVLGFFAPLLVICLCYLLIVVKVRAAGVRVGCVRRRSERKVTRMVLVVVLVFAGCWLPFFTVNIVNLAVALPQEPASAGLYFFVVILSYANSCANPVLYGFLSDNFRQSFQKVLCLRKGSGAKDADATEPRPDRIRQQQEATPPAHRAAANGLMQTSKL

Q: How did the IC50 [1] turn out when C[C@H](O)[C@@H](CO)NC(=O)[C@@H]1CSSC[C@H](NC(=O)[C@H](N)Cc2ccccc2)C(=O)N[C@@H](Cc2ccc(O)cc2)C(=O)N[C@H](Cc2c[nH]c3ccccc23)C(=O)N[C@@H](CCCCN)C(=O)N[C@@H]([C@@H](C)O)C(=O)N1 was run?
A: 330 nM

Q: And the IC50 [2]?
A: > 1000 nM

Q: What about the IC50 [3] of the same compound?
A: 346 nM

Q: Which results are given for C[C@H](O)[C@@H](CO)NC(=O)[C@@H]1CSSC[C@H](NC(=O)[C@H](N)Cc2ccccc2)C(=O)N[C@@H](Cc2ccc(O)c(I)c2)C(=O)N[C@H](Cc2c[nH]c3ccccc23)C(=O)N[C@@H](CCCCN)C(=O)N[C@@H]([C@@H](C)O)C(=O)N1?
A: IC50 [4]: 186 nM; IC50 [5]: > 1000 nM; IC50 [6]: 729 nM

Q: How did the EC50 ([7]; cho) turn out when C[C@@H](O)[C@H](CO)NC(=O)[C@@H]1CSSC[C@H](NC(=O)[C@@H](Cc2ccccc2)NC[C@]2(O)OC[C@H](O)[C@@H](O)[C@@H]2O)C(=O)N[C@@H](Cc2ccc(O)c([123I])c2)C(=O)N[C@H](Cc2c[nH]c3ccccc23)C(=O)N[C@@H](CCCCN)C(=O)N[C@@H]([C@@H](C)O)C(=O)N1 was run?
A: 1.43 nM

Q: With C[C@@H](O)[C@@H]1NC(=O)[C@H](CCCCN)NC(=O)[C@@H](Cc2c[nH]c3ccccc23)NC(=O)[C@H](Cc2ccc(O)cc2)NC(=O)[C@@H](NC(=O)[C@@H](Cc2ccccc2)NC(=O)CN2CCN(CC(=O)O)CCN(CC(=O)O)CCN(CC(=O)O)CC2)CSSC[C@@H](C(=O)N[C@H](CO)[C@@H](C)O)NC1=O [EDOTREOTIDE] as the compound, how does the IC50 [8] read?
A: > 10 µM

Q: And the IC50 [9]?
A: 880 nM

Q: And the IC50 [10]?
A: > 1000 nM

Q: What about the IC50 [11] of the same compound?
A: 393 nM

Q: Which EC50 [7] does the source give for C[C@@H](O)[C@H](NC(=O)[C@@H]1CSSC[C@H](NC(=O)[C@H](N)Cc2ccccc2)C(=O)N[C@@H](Cc2ccc(O)c([123I])c2)C(=O)N[C@H](Cc2c[nH]c3ccccc23)C(=O)N[C@@H](CCCCN)C(=O)N[C@@H]([C@@H](C)O)C(=O)N1)C(=O)O here?
A: 1.7 nM

Q: C[C@@H](O)[C@H](CO)NC(=O)[C@@H]1CSSC[C@H](NC(=O)[C@@H](Cc2ccccc2)NC[C@]2(O)OC[C@H](O)[C@@H](O[C@@H]3O[C@@H](CO)[C@@H](O[C@@H]4O[C@@H](CO)[C@@H](O)[C@H](O)[C@@H]4O)[C@H](O)[C@@H]3O)[C@@H]2O)C(=O)N[C@@H](Cc2ccc(O)c([123I])c2)C(=O)N[C@H](Cc2c[nH]c3ccccc23)C(=O)N[C@@H](CCCCN)C(=O)N[C@@H]([C@@H](C)O)C(=O)N1 was tested. Which EC50 ([7]; cho) did it give?
A: 1.01 nM

Q: C[C@@H](O)[C@H](CO)NC(=O)[C@@H]1CSSC[C@H](NC(=O)[C@H](N)Cc2ccccc2)C(=O)N[C@@H](Cc2ccc(O)c([125I])c2)C(=O)N[C@H](Cc2c[nH]c3ccccc23)C(=O)N[C@@H](CCCCN)C(=O)N[C@@H]([C@@H](C)O)C(=O)N1 was tested. Which EC50 ([7]; cho) did it give?
A: 1 nM

Q: With C[C@@H](O)[C@H](NC(=O)[C@@H]1CSSC[C@H](NC(=O)[C@@H](Cc2ccccc2)NC[C@]2(O)OC[C@H](O)[C@@H](O[C@@H]3O[C@@H](CO)[C@@H](O)[C@H](O)[C@@H]3O)[C@@H]2O)C(=O)N[C@@H](Cc2ccc(O)c([123I])c2)C(=O)N[C@H](Cc2c[nH]c3ccccc23)C(=O)N[C@@H](CCCCN)C(=O)N[C@@H]([C@@H](C)O)C(=O)N1)C(=O)O as the compound, how does the EC50 ([7]; cho) read?
A: 2.13 nM
